The list is not random: actives were taken first. Their share in the collection is about 4%.
iPSC survival up: increases survival of single human iPS cells. hiPSC single-cell survival, ATPlite luminescence; 100% = ROCK inhibitor wells, 0% = DMSO. AID 602274. survival enhancement, % at 20 µM. 360,000 compounds, 0.044% hits; in the data active = survival enhancement above about 18%;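 note: cells exposed to compounds for 16 hours before the ATP read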
GRIN3A LBD mod: modulates the human NR3A ligand-binding domain. Tm shift relative to glycine control, % at 25 µM. NR3A LBD differential scanning fluorimetry, Tm shift; 0% = protein alone, 100% = glycine-bound protein. 340,000 compounds, 2.5% hits;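 active = melting temperature shift of at least 10% of the positive control shift, at one fixed dose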
FAS TE block: FAS thioesterase (human) inhibition; P49327; recombinant FAS-TE, OMFH fluorogenic substrate, fluorescence endpoint; inhibition, % at 15 µM; 360,000 compounds, 0.67% hits;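 active = compounds whose normalised, plate-corrected inhibition of enzyme fluorescence in the single-dose primary screen is 50% or more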;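 note: 0% = DMSO with enzyme and 100% = substrate without enzyme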
Arr AP2 block: inhibitors of human beta-arrestin and AP2 interaction | FITC-arrestin peptide / GST-AP2 beads, flow cytometry; AP2 beta2 appendage carries R879A mutation | inhibition, % at 10 µM | 340,000 compounds, 0.31% hits | AID 504490;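 active = inhibition above a set limit, near 3 SD of compounds lacking own fluorescence, cut at about 54% in these data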;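 note: plate controls were DMSO wells for no effect and 5 µM unlabelled arrestin peptide for full effect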
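System: GST-tagged AP2 beta2-adaptin appendage (R879A) on 4 µm glutathione beads / Reagent: FITC-arrestin peptide, 50 nM / Detection: HyperCyt-sampled flow cytometry, FL1 channel, ex 488/em 535 nm / Timing: 12 min plus 1 h, RT / Buffer or medium: PBS plus Tween 20 (0.05%) and BSA (0.1%)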
H9c2 protect: modulators protecting cardiomyocytes from myocardial damage; protection from H2O2 cell death, % at 20 µM; 360,000 compounds, 0.63% hits; H9c2 cardiomyocytes, H2O2 injury protection, ATPLite, 2 h;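 active = compounds giving at least 50% protection of heart cells from peroxide-induced death in the single-dose screen, raw or plate-pattern-corrected value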;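 note: 0% = DMSO wells with peroxide and 100% = DMSO wells without peroxide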
SENP1 inh: inhibitors of human SENP1 SUMO protease catalytic domain. Q9P0U3. recombinant SENP1 catalytic domain, CyPet-SUMO1-YPet FRET cleavage. inhibition, % at 10 µM. 360,000 compounds, 0.21% hits. AID 624204;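 active = inhibition at least 30% at 10 µM, raw YFP signal under a set limit, fluorescence ratio 0.5 to 1.5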;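 note: 0% = enzyme with DMSO and 100% = no enzyme wells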
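Assay system – human recombinant His6-tagged SENP1 catalytic domain enzyme · Input – SENP1 enzyme, 20 pM final · Buffer or medium – Tris pH 8 buffer plus EDTA, NaCl, BME, BSA, NP40, catalase · Schedule – 50 min reaction at room temperature · Technique – FRET read of cyan and yellow fluorescence · Control set – no-enzyme wells low, DMSO-plus-enzyme wells high control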
Arr-AP2 CP1: inhibitors of human beta-arrestin and AP2 interaction; shares compounds with Arr AP2 block; 1,300 compounds, 2% hits; GST-AP2 beads, FITC arrestin peptide binding, flow cytometry; GST-fused beta2-adaptin appendage, R879A mutant; inhibition, % at 10 µM;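 active = inhibition above a set limit, roughly 3 SD of non-fluorescent compound noise, cut at about 38% in these data; inactive = inhibition at or below that limit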;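 note: loss of bead fluorescence from 50 nM FITC arrestin peptide bound to appendage; 0% = negative control wells and 100% = excess unlabelled arrestin peptide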
GST-FITC bead: counter-screen for beta-arrestin AP2 inhibitors: GST-GSH bead binding | AID 588338 | inhibition, % at 10 µM | GST-fluorescein binding to GSH beads, fluorescence | shares compounds with Arr AP2 block | 1,300 compounds, 2% hits;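 active = inhibition above 50%, about 3 SD of the inhibition seen with non-fluorescent compounds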;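 note: fluorescein maleimide labelled GST captured on 4 micron glutathione beads; higher means more loss of bead fluorescence from quenching or blocked binding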
* = called active by the depositor; x = no result shown.

SMILES	iPSC survival up	GRIN3A LBD mod	FAS TE block	Arr AP2 block	H9c2 protect	SENP1 inh	Arr-AP2 CP1	GST-FITC bead
Cc1nc2ccc(NC(=O)c3ccc4ccccc4n3)cc2s1	0	-7	10	65*	-4	1	-7	-2
Cc1ccc(S(=O)(=O)NCc2ccccc2Br)cc1	x	x	x	x	x	4	x	x
COC(=O)c1ccc2nc(C3CCCCC3)c(Cc3cccc(Cl)c3)n2c1	7	x	18	x	-3	-70	x	x
COc1cc(-c2c(C(C)=O)c(C)nc3c2C(=O)c2ccccc2-3)cc(OC)c1OC	0	-1	-2	59*	12	2	6	-2
COc1ccc(Cl)cc1NC(=O)c1cccc(S(=O)(=O)Nc2c(C)n(C)n(-c3ccccc3)c2=O)c1	x	1	x	x	x	x	x	x
Oc1c(Br)cc2oc3c(c2c1CNCc1ccccc1)CCCC3	2	-1	2	9	13	1	x	x
CCOC(=O)C1(C)CCCN(C(=O)c2ccccc2C(F)(F)F)C1 (centres undefined)	3	x	-3	x	-1	2	x	x
CCOc1ncccc1C(=O)Nc1cc(S(=O)(=O)N2CCOCC2)ccc1OCC(F)(F)F	3	-17	22	29	-3	0	1	9
CN1C2=CC=CC=CC2=[N+](C)C12C=CC(=[N+]([O-])[O-])C=C2[N+](=O)[O-] (centres undefined)	0	1	-4	54*	-1	-6	2	-7
CCC1(C)Cc2c(C#N)c(N)sc(=S)c2CO1 (centres undefined)	-2	3	-1	6	-7	12	x	x
CCc1nc2c(OCC(=O)c3ccc(F)cc3)cccn2c1N(C)C(=O)C(C)C	-1	x	-1	x	1	-1	x	x
O=C(NCc1ccco1)C1CC(=O)N(c2ccc(Cl)cc2)C1 (centres undefined)	0	0	-4	58*	-9	2	11	-5
O=C(Nc1ccc(Cl)cc1)c1ccc2sc([C@@H]3O[C@H](CO)[C@@H](O)[C@H]3O)nc2c1	-1	x	1	x	10	-4	x	x
CC(=O)Nc1cccc(NC(=O)C2CC(=O)N(C3CCCCC3)C2)c1 (centres undefined)	1	-3	-2	61*	-4	1	9	-6
O=C(Nc1ccc(F)cc1)Nc1nnc(COc2ccccc2F)s1	-1	36*	2	106*	-10	-1	-8	34
O=C(Nc1ccc2nc(-c3ccco3)c(-c3ccco3)nc2c1)NC1CC1	-1	-7	-7	58*	6	-21	30	27
CCOc1ccc(-c2cc(C(=O)Nc3ccc4c(c3)OCCO4)c3ccccc3n2)cc1	-2	-1	39	-2	-13	-1	x	x
CC1CN(S(=O)(=O)c2ccc(C(=O)Nc3nnc(-c4ccco4)o3)cc2)CC(C)O1 (centres undefined)	-1	-16	-12	0	11	-1	x	x
O=C(Cn1c(=O)[nH]c2ccccc2c1=O)Nc1ccc2c(c1)OCO2	0	-1	-4	-2	-1	-3	1	0
O=c1c2ccccc2nc(COc2ccccc2)n1/N=C/c1ccc(O)cc1O	0	2	13	37	50	-111	x	x
COc1ccc(Cl)cc1NC(=O)c1ccco1	-1	0	1	5	2	1	x	x
NS(=O)(=O)c1ccc(CCNc2nn3c(-c4cccc(OC(F)(F)F)c4)cnc3s2)cc1	0	x	20	x	-18	0	x	x
CC(C)COc1ccc(-c2nn(-c3ccccc3)cc2CO)cc1	0	7	19	6	-10	1	x	x
COc1ccc(Nc2c(-c3ccc(F)cc3)nc3nc(C)cc(C)n23)cc1	0	x	2	x	x	-27	x	x
CC(=O)Nc1ccc(NC(=O)Nc2ccc3c(c2)N(C)C(=O)CS3)cc1	2	7	-1	9	1	2	x	x
SMILES	iPSC survival up	GRIN3A LBD mod	FAS TE block	Arr AP2 block	H9c2 protect	SENP1 inh	Arr-AP2 CP1	GST-FITC bead
COc1cccc(NC(=O)CC(C)=O)c1	3	-6	-10	57*	2	1	-5	-10
CCOc1ccc(NC(=O)CN(C)C(=O)CCc2nc3ccccc3c(=O)[nH]2)cc1OCC	1	x	-7	x	50	-6	x	x
O=C(CNC(=S)NC(=O)c1ccccc1Br)c1ccccc1	-3	0	-11	102*	2	4	27	10
O=S(=O)(c1cccc2ccccc12)N1CCCCC1	0	2	7	-5	-6	0	x	x
O=C(N/N=C/c1cc([N+](=O)[O-])ccc1O)C1CC1	1	1	21	-5	30	1	x	x
CC(C)c1ccc(S(=O)(=O)N2CCN(C(=O)CCc3nc4ccccc4c(=O)[nH]3)CC2)cc1	0	x	12	x	44	-24	x	x
Cc1c(C(=O)Nc2ccc(C(=O)O)cc2)cnn1C	4	0	-4	58*	3	0	-6	-1
COCCN(C(=O)COC(=O)c1ccc2c(c1)OCO2)c1c(N)n(Cc2ccccc2)c(=O)[nH]c1=O	10	x	-3	x	3	0	x	x
O=C(NC1CCCCC1)N1CCN(CCc2ccccc2)CC1	-2	0	-9	54*	5	2	-2	-2
N#Cc1cc(C(=O)c2ccccc2OCC(=O)Nc2ccccc2)cn(C2CCCCC2)c1=O	0	-5	-15	108*	-2	0	72*	191*
Cc1cccc(Nc2ncccc2C(=O)O)c1C	1	1	-2	-6	10	-2	x	x
CCC(=O)N1Cc2cc(C(=O)Nc3nccs3)nc(-c3cccc(-c4ccccc4OC)c3)c2[C@H]1CCO	1	x	4	x	x	2	x	x
N#Cc1c(SCC(=O)Nc2nc3ccccc3s2)sc2c(O)cc(=O)[nH]c12	0	5	-1	-5	-11	-37	x	x
Cc1sc2ncnc(NCc3cccs3)c2c1C	-1	1	5	-4	-15	0	x	x
CCOc1ncccc1C(=O)Nc1cccc(S(=O)(=O)N2CCCCC2)c1	0	0	17	19	-3	1	-4	-1

Source: PubChem (several laboratories)
